{"source": "ChEMBL document CHEMBL1121966", "about": "“(2R*,3S*)-1-[125I]Iodo-2,3-bis(4-hydroxyphenyl)pentane ([125I]iodonorhexestrol) and (2R*,3S*)-1-[77Br]Bromo-2,3-bis(4-hydroxyphenyl)pentane ([77Br]bromonorhexestrol), two gamma-emitting estrogens that show receptor-mediated uptake by target tissues in vivo” (1982)", "key": {"Rattus norvegicus [1]": {"organism": "Rattus norvegicus", "assay": "Percent injected dose per gram esophagus at 3h", "type": "functional", "in_short": "(§1)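 Dual-label study in immature 25-day female Sprague-Dawley rats (ca. 50 g). Each received 2 μCi [77Br]bromo tracer (≤1.25 pmol/dose) and 2 μCi 16α-[125I]iodoestradiol (2 pmol/dose) by tail or jugular vein, in ethanol diluted with saline/rat serum 1:1. Rats were killed at 3 or 6 h; blood and 11 tissues were weighed and counted. Five rats per time point; mean ± SD.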"}, "Rattus norvegicus [2]": {"organism": "Rattus norvegicus", "assay": "Percent injected dose per gram esophagus at 6 hr", "type": "functional", "in_short": "as §1"}, "Rattus norvegicus [3]": {"organism": "Rattus norvegicus", "assay": "Percent injected dose per gram kidney at 1 hr", "type": "functional", "in_short": "(§2)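 Immature (25-day, ca. 50 g) Sprague-Dawley female rats received an iv injection (jugular or tail vein) of HPLC-purified tracer in ethanol plus 0.9% NaCl/rat serum 1:1. Doses were 2 μCi [125I]iodo tracer (≤15 pmol), or 2 μCi [77Br]bromo tracer (≤1.25 pmol) with 2 μCi 16α-[125I]iodoestradiol. Animals were killed at 1 h; blood and tissues were weighed and γ-counted. Blocking: coinjected unlabeled estradiol, 9 μg (iodo) or 18 μg (bromo). Mean ± SD.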"}, "Rattus norvegicus [4]": {"organism": "Rattus norvegicus", "assay": "Percent injected dose per gram kidney at 1 hr with unlabeled estradiol", "type": "functional", "in_short": "as §2"}, "Rattus norvegicus [5]": {"organism": "Rattus norvegicus", "assay": "Percent injected dose per gram kidney at 3h", "type": "functional", "in_short": "as §1"}, "Rattus norvegicus [6]": {"organism": "Rattus norvegicus", "assay": "Percent injected dose per gram liver at 1 hr", "type": "functional", "in_short": "(§3)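 Immature (25 day) female Sprague-Dawley rats (ca. 50 g) were dosed iv (jugular or tail vein) in ethanol plus 0.9% NaCl/rat serum (1:1). Doses were 2 μCi of [125I]iodonorhexestrol (≤15 pmol/dose), or 2 μCi each of [77Br]bromonorhexestrol (≤1.25 pmol/dose) and 16α-[125I]iodoestradiol (2 pmol/dose). Rats were killed at 1, 3 or 6 h; blood and tissues were weighed and γ-counted. Thyroid weight assumed 0.005 g/100 g body weight. Mean ± SD.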"}, "Rattus norvegicus [7]": {"organism": "Rattus norvegicus", "assay": "Percent injected dose per gram liver at 1 hr with unlabeled estradiol", "type": "functional", "in_short": "(§4)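 Same iv biodistribution in immature female rats, killed at 1 h, with unlabeled estradiol coinjected to block receptor uptake: 9 μg with [125I]iodonorhexestrol (3 rats), 18 μg with the [77Br]bromonorhexestrol/16α-[125I]iodoestradiol pair (5 rats). Tissue and blood radioactivity were counted as % injected dose/g and tissue-to-blood ratio.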"}, "Rattus norvegicus [8]": {"organism": "Rattus norvegicus", "assay": "Percent injected dose per gram liver at 3h", "type": "functional", "in_short": "as §3"}, "Rattus norvegicus [9]": {"organism": "Rattus norvegicus", "assay": "Percent injected dose per gram liver at 6 hr", "type": "functional", "in_short": "as §3"}, "Rattus norvegicus [10]": {"organism": "Rattus norvegicus", "assay": "Percent injected dose per gram lung at 1 hr", "type": "functional", "in_short": "as §3"}, "Rattus norvegicus [11]": {"organism": "Rattus norvegicus", "assay": "Percent injected dose per gram lung at 1 hr with unlabeled estradiol", "type": "functional", "in_short": "as §4"}, "Rattus norvegicus [12]": {"organism": "Rattus norvegicus", "assay": "Percent injected dose per gram lung at 3h", "type": "functional", "in_short": "as §3"}, "Rattus norvegicus [13]": {"organism": "Rattus norvegicus", "assay": "Percent injected dose per gram lung at 6 hr", "type": "functional", "in_short": "as §3"}, "Rattus norvegicus [14]": {"organism": "Rattus norvegicus", "assay": "Percent injected dose per gram spleen at 1 hr", "type": "functional", "in_short": "as §3"}, "Rattus norvegicus [15]": {"organism": "Rattus norvegicus", "assay": "Percent injected dose per gram spleen at 1 hr with unlabeled estradiol", "type": "functional", "in_short": "as §4"}, "Rattus norvegicus [16]": {"organism": "Rattus norvegicus", "assay": "Percent injected dose per gram spleen at 3h", "type": "functional", "in_short": "as §3"}, "Rattus norvegicus [17]": {"organism": "Rattus norvegicus", "assay": "Percent injected dose per gram thyroid at 1 hr", "type": "functional, Thyroid gland", "in_short": "as §3"}, "Rattus norvegicus [18]": {"organism": "Rattus norvegicus", "assay": "Percent injected dose per gram thyroid at 1 hr with unlabeled estradiol", "type": "functional, Thyroid gland", "in_short": "as §4"}, "Rattus norvegicus [19]": {"organism": "Rattus norvegicus", "assay": "Percent injected dose per gram thyroid at 3h", "type": "functional, Thyroid gland", "in_short": "as §3"}, "Rattus norvegicus [20]": {"organism": "Rattus norvegicus", "assay": "Percent injected dose per gram thyroid at 6 hr", "type": "functional, Thyroid gland", "in_short": "as §3"}, "Rattus norvegicus [21]": {"organism": "Rattus norvegicus", "assay": "Percent injected dose per gram Uterus at 6 hr", "type": "functional", "in_short": "as §1"}, "Rattus norvegicus [22]": {"organism": "Rattus norvegicus", "assay": "Percent injected dose per gram blood at 1 hr", "type": "functional", "in_short": "as §2"}, "Rattus norvegicus [23]": {"organism": "Rattus norvegicus", "assay": "Percent injected dose per gram blood at 1 hr with unlabeled estradiol", "type": "functional", "in_short": "as §2"}, "Rattus norvegicus [24]": {"organism": "Rattus norvegicus", "assay": "Percent injected dose per gram blood at 3h", "type": "functional", "in_short": "as §1"}, "Rattus norvegicus [25]": {"organism": "Rattus norvegicus", "assay": "Percent injected dose per gram blood at 6 hr", "type": "functional", "in_short": "as §1"}, "Rattus norvegicus [26]": {"organism": "Rattus norvegicus", "assay": "Percent injected dose per gram esophagus at 1 hr", "type": "functional", "in_short": "as §2"}, "Rattus norvegicus [27]": {"organism": "Rattus norvegicus", "assay": "Percent injected dose per gram esophagus at 1 hr with unlabeled estradiol", "type": "functional", "in_short": "as §2"}, "Rattus norvegicus [28]": {"organism": "Rattus norvegicus", "assay": "Percent injected dose per gram Muscle at 1 hr with unlabeled estradiol", "type": "functional", "in_short": "as §2"}, "Rattus norvegicus [29]": {"organism": "Rattus norvegicus", "assay": "Percent injected dose per gram Muscle at 3h", "type": "functional", "in_short": "as §1"}, "Rattus norvegicus [30]": {"organism": "Rattus norvegicus", "assay": "Percent injected dose per gram Muscle at 6 hr", "type": "functional", "in_short": "as §1"}, "Rattus norvegicus [31]": {"organism": "Rattus norvegicus", "assay": "Percent injected dose per gram Ovaries at 1 hr", "type": "functional", "in_short": "as §2"}, "Rattus norvegicus [32]": {"organism": "Rattus norvegicus", "assay": "Percent injected dose per gram Ovaries at 1 hr with unlabeled estradiol", "type": "functional", "in_short": "as §2"}, "Rattus norvegicus [33]": {"organism": "Rattus norvegicus", "assay": "Percent injected dose per gram Ovaries at 3h", "type": "functional", "in_short": "as §1"}, "Rattus norvegicus [34]": {"organism": "Rattus norvegicus", "assay": "Percent injected dose per gram Ovaries at 6 hr", "type": "functional", "in_short": "as §1"}, "Rattus norvegicus [35]": {"organism": "Rattus norvegicus", "assay": "Percent injected dose per gram Uterus at 1 hr", "type": "functional", "in_short": "as §2"}, "Rattus norvegicus [36]": {"organism": "Rattus norvegicus", "assay": "Percent injected dose per gram Uterus at 1 hr with unlabeled estradiol", "type": "functional", "in_short": "as §2"}, "[37]": {"assay": "Ovary/blood distribution ratio was determined in immature female rats at 6 hr", "type": "functional", "in_short": "as §1"}, "[38]": {"assay": "Ovary/blood distribution ratio was determined in immature female rats at 1 hr", "type": "functional", "in_short": "as §2"}, "[39]": {"assay": "Ovary/blood distribution ratio was determined in immature female rats at 1 hr with unlabeled estradiol", "type": "functional", "in_short": "as §2"}, "[40]": {"assay": "Ovary/blood distribution ratio was determined in immature female rats at 3h", "type": "functional", "in_short": "as §1"}}}
{"smiles": "C[C@]12CC[C@@H]3c4ccc(O)cc4CC[C@H]3[C@@H]1C[C@@H](I)[C@@H]2O", "values": [{"measurement": "Injected dose", "setting": "Rattus norvegicus [1]", "result": 0.32, "unit": "%"}, {"measurement": "Injected dose", "setting": "Rattus norvegicus [2]", "result": 0.14, "unit": "%"}, {"measurement": "Injected dose", "setting": "Rattus norvegicus [3]", "result": 1.48, "unit": "%"}, {"measurement": "Injected dose", "setting": "Rattus norvegicus [4]", "result": 2.77, "unit": "%"}, {"measurement": "Injected dose", "setting": "Rattus norvegicus [5]", "result": 0.94, "unit": "%"}, {"measurement": "Injected dose", "setting": "Rattus norvegicus [6]", "result": 2.37, "unit": "%"}, {"measurement": "Injected dose", "setting": "Rattus norvegicus [7]", "result": 4.91, "unit": "%"}, {"measurement": "Injected dose", "setting": "Rattus norvegicus [8]", "result": 1.96, "unit": "%"}, {"measurement": "Injected dose", "setting": "Rattus norvegicus [9]", "result": 0.9, "unit": "%"}, {"measurement": "Injected dose", "setting": "Rattus norvegicus [10]", "result": 0.75, "unit": "%"}, {"measurement": "Injected dose", "setting": "Rattus norvegicus [11]", "result": 1.76, "unit": "%"}, {"measurement": "Injected dose", "setting": "Rattus norvegicus [12]", "result": 0.36, "unit": "%"}, {"measurement": "Injected dose", "setting": "Rattus norvegicus [13]", "result": 0.14, "unit": "%"}, {"measurement": "Injected dose", "setting": "Rattus norvegicus [14]", "result": 0.43, "unit": "%"}, {"measurement": "Injected dose", "setting": "Rattus norvegicus [15]", "result": 0.79, "unit": "%"}, {"measurement": "Injected dose", "setting": "Rattus norvegicus [16]", "result": 0.18, "unit": "%"}, {"measurement": "Injected dose", "setting": "Rattus norvegicus [17]", "result": 7.46, "unit": "%"}, {"measurement": "Injected dose", "setting": "Rattus norvegicus [18]", "result": 11.9, "unit": "%"}, {"measurement": "Injected dose", "setting": "Rattus norvegicus [19]", "result": 190.9, "unit": "%"}, {"measurement": "Injected dose", "setting": "Rattus norvegicus [20]", "result": 276.6, "unit": "%"}, {"measurement": "Injected dose", "setting": "Rattus norvegicus [21]", "result": 1.57, "unit": "%"}, {"measurement": "Injected dose", "setting": "Rattus norvegicus [22]", "result": 0.47, "unit": "%"}, {"measurement": "Injected dose", "setting": "Rattus norvegicus [23]", "result": 1.22, "unit": "%"}, {"measurement": "Injected dose", "setting": "Rattus norvegicus [24]", "result": 0.46, "unit": "%"}, {"measurement": "Injected dose", "setting": "Rattus norvegicus [25]", "result": 0.22, "unit": "%"}, {"measurement": "Injected dose", "setting": "Rattus norvegicus [26]", "result": 0.49, "unit": "%"}, {"measurement": "Injected dose", "setting": "Rattus norvegicus [27]", "result": 1.07, "unit": "%"}, {"measurement": "Injected dose", "setting": "Rattus norvegicus [28]", "result": 0.92, "unit": "%"}, {"measurement": "Injected dose", "setting": "Rattus norvegicus [29]", "result": 0.15, "unit": "%"}, {"measurement": "Injected dose", "setting": "Rattus norvegicus [30]", "result": 0.05, "unit": "%"}, {"measurement": "Injected dose", "setting": "Rattus norvegicus [31]", "result": 4.17, "unit": "%"}, {"measurement": "Injected dose", "setting": "Rattus norvegicus [32]", "result": 2.47, "unit": "%"}, {"measurement": "Injected dose", "setting": "Rattus norvegicus [33]", "result": 1.75, "unit": "%"}, {"measurement": "Injected dose", "setting": "Rattus norvegicus [34]", "result": 0.52, "unit": "%"}, {"measurement": "Injected dose", "setting": "Rattus norvegicus [35]", "result": 9.59, "unit": "%"}, {"measurement": "Injected dose", "setting": "Rattus norvegicus [36]", "result": 1.81, "unit": "%"}, {"measurement": "Ratio", "setting": "[37]", "result": 2.49}, {"measurement": "Ratio", "setting": "[38]", "result": 3.02}, {"measurement": "Ratio", "setting": "[39]", "result": 1.36}, {"measurement": "Ratio", "setting": "[40]", "result": 2.03}]}
